Key:
[1] = target: Sodium-dependent dopamine transporter (Rattus norvegicus, UniProt P23977); test: Inhibition of [3H]dopamine reuptake at DAT in Sprague-Dawley rat brain striatal synaptosomes incubated for 5 mins prior to [3H]dopamine addition measured after 3 mins by scintillation counting analysis; type: subcellular; conditions: read-out: I50
Method in brief: (§1)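 Crude P2 synaptosomes from male Sprague-Dawley rat striatum (dopamine) or cerebral cortex (norepinephrine), prepared at 0 °C in 0.32 M sucrose. Tritiated substrate 0.1 μM, 37 °C. Uptake quenched with cold saline plus 100 μM unlabelled substrate, then filtered. 0 °C blanks subtracted. Three inhibitor concentrations, each in triplicate. I50 taken where A0/A1 = 2, by linear regression against concentration.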

[2] = Inhibition of [3H]norepinephrine reuptake at NET in Sprague-Dawley rat brain cortical synaptosomes incubated for 5 mins prior to [3H]norepinephrine addition measured after 3 mins by scintillation counting analysis; type: subcellular; conditions: read-out: I50; method in brief: as §1

Sodium-dependent dopamine transporter, sequence (P23977 whole entry): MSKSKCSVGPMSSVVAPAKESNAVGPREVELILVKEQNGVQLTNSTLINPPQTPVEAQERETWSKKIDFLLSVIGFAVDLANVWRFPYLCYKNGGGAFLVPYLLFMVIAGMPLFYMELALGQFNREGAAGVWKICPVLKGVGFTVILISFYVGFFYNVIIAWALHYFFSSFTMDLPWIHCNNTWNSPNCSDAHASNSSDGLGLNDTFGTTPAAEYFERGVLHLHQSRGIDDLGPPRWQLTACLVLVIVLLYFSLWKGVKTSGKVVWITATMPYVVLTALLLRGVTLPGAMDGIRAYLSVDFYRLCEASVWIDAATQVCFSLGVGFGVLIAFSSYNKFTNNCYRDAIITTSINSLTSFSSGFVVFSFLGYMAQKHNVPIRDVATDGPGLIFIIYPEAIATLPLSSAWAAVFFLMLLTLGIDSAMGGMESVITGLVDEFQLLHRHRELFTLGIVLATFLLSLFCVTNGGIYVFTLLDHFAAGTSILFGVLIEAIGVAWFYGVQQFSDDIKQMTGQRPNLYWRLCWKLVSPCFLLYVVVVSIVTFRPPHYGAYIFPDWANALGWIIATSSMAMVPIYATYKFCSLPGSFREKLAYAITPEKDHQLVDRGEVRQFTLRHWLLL

SMILES	IC50 [1] [µM]	IC50 [2] [µM]
CCN(CCCl)Cc1ccccc1Br	5.87	0.05
ClCCNCc1ccccc1Br	326	50.2
CCN(CCO)Cc1ccccc1Br	640	78
CCN(CCO)Cc1ccccc1C	1050	137
CCN(CCCl)Cc1cccc(C)c1	28.6	0.77
CCN(CCO)Cc1cccc(C)c1	250	49
CCN(CCCl)Cc1ccc(C)cc1	78.4	3.05
CCN(CCCl)Cc1ccccc1OC	303	31.1
CCN(CCCl)Cc1cccc(OC)c1	127	23.2
CCN(CCCl)Cc1ccc(OC)cc1	147	29.8

— ChEMBL document CHEMBL3227960, “Inhibition of uptake of catecholamines by benzylamine derivatives” (J Med Chem, 1979)
